Test results taken from ChEMBL document CHEMBL4270599, “Synthesis of a 3'-C-ethynyl-β-d-ribofuranose purine nucleoside library: Discovery of C7-deazapurine analogs as potent antiproliferative nucleosides” (Eur J Med Chem, 2018).

Assays:
HCC 2998 [1] = assay: Cytotoxicity against human HCC2998 cells after 48 hrs by SRB assay; type: functional; details: HCC 2998, 48 h; for GI50: read-out: GI50; for TGI: read-out: TGI
Malme-3M = assay: Growth inhibition of human MALME-3M cells assessed as cell growth at 10^-7 M incubated for 48 hrs by sulforhodamine B assay relative to control; type: functional; details: read-out: Activity
K562 [2] = assay: Growth inhibition of human K562 cells assessed as cell growth at 10^-4 M incubated for 48 hrs by sulforhodamine B assay relative to control; type: functional; details: K562, 48 h, read-out: Activity
HOP-62 [3] = assay: Growth inhibition of human HOP62 cells assessed as cell growth at 10^-7 M incubated for 48 hrs by sulforhodamine B assay relative to control; type: functional; details: HOP-62, 48 h, read-out: Activity
HL-60(TB) [4] = assay: Growth inhibition of human HL-60(TB) cells assessed as cell growth at 10^-6 M incubated for 48 hrs by sulforhodamine B assay relative to control; type: functional; details: HL-60, 48 h, read-out: Activity
HL-60(TB) [5] = assay: Growth inhibition of human HL-60(TB) cells assessed as cell growth at 10^-8 M incubated for 48 hrs by sulforhodamine B assay relative to control; type: functional; details: HL-60, 48 h, read-out: Activity
RPMI-8226 = assay: Growth inhibition of human RPMI8226 cells assessed as cell growth at 10^-6 M incubated for 48 hrs by sulforhodamine B assay relative to control; type: functional; details: RPMI-8226, 48 h, read-out: Activity
MDA-MB-231 [6] = assay: Growth inhibition of human MDA-MB-231 cells assessed as cell growth at 10^-6 M incubated for 48 hrs by sulforhodamine B assay relative to control; type: functional; details: MDA-MB-231, 48 h, read-out: Activity
786-0 = assay: Cytotoxicity against human 786-0 cells after 48 hrs by SRB assay; type: functional; details: 786-0, 48 h; for GI50: read-out: GI50
RXF 393 [7] = assay: Growth inhibition of human RXF393 cells assessed as cell growth at 10^-8 M incubated for 48 hrs by sulforhodamine B assay relative to control; type: functional; details: RXF 393, 48 h, read-out: Activity
K562 [8] = assay: Growth inhibition of human K562 cells assessed as cell growth at 10^-8 M incubated for 48 hrs by sulforhodamine B assay relative to control; type: functional; details: K562, 48 h, read-out: Activity
SN12C = assay: Growth inhibition of human SN12C cells assessed as cell growth at 10^-6 M incubated for 48 hrs by sulforhodamine B assay relative to control; type: functional; details: read-out: Activity
OVCAR-8 = assay: Growth inhibition of human OVCAR8 cells assessed as cell growth at 10^-6 M incubated for 48 hrs by sulforhodamine B assay relative to control; type: functional; details: OVCAR-8, 48 h, read-out: Activity
OVCAR-5 = assay: Growth inhibition of human OVCAR5 cells assessed as cell growth at 10^-6 M incubated for 48 hrs by sulforhodamine B assay relative to control; type: functional; details: OVCAR-5, 48 h, read-out: Activity
COLO 205 = assay: Growth inhibition of human COLO205 cells assessed as cell growth at 10^-7 M incubated for 48 hrs by sulforhodamine B assay relative to control; type: functional; details: COLO 205, 48 h, read-out: Activity
HOP-62 [9] = assay: Growth inhibition of human HOP62 cells assessed as cell growth at 10^-8 M incubated for 48 hrs by sulforhodamine B assay relative to control; type: functional; details: HOP-62, 48 h, read-out: Activity
MDA-MB-231 [10] = assay: Cytotoxicity against human MDA-MB-231 cells after 48 hrs by SRB assay; type: functional; details: MDA-MB-231, 48 h; for GI50: read-out: GI50; for CC50: read-out: LC50 (the source's name)
SK-MEL-28 [11] = assay: Cytotoxicity against human SK-MEL-28 cells after 48 hrs by SRB assay; type: functional; details: SK-MEL-28, 48 h; for GI50: read-out: GI50; for TGI: read-out: TGI
SNB-75 = assay: Cytotoxicity against human SNB75 cells after 48 hrs by SRB assay; type: functional; details: SNB-75, 48 h; for GI50: read-out: GI50; for CC50: read-out: LC50 (the source's name); for TGI: read-out: TGI
CCRF-CEM = assay: Antiproliferative activity against human CEM cells after 72 hrs by Coulter counter method; type: functional, cell-based
Summary of the method: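 Cell count assay in 96-well microtiter plates; (5–7.5) × 10⁴ tumor cells per well plus test compound. Cells proliferated at 37 °C in humidified CO₂-controlled atmosphere, 48 h for murine leukemia L1210, 72 h for human lymphocytic CEM and cervix carcinoma HeLa. Counted by Coulter counter; IC₅₀ is the concentration that inhibits proliferation by 50%.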

A549 = assay: Growth inhibition of human A549/ATCC cells assessed as cell growth at 10^-8 M incubated for 48 hrs by sulforhodamine B assay relative to control; type: functional; details: A549, 48 h, read-out: Activity
HCC 2998 [12] = assay: Growth inhibition of human HCC2998 cells assessed as cell growth at 10^-7 M incubated for 48 hrs by sulforhodamine B assay relative to control; type: functional; details: HCC 2998, 48 h, read-out: Activity
SF-539 [13] = assay: Growth inhibition of human SF539 cells assessed as cell growth at 10^-7 M incubated for 48 hrs by sulforhodamine B assay relative to control; type: functional; details: SF-539, 48 h, read-out: Activity
IGROV-1 = assay: Growth inhibition of human IGROV1 cells assessed as cell growth at 10^-8 M incubated for 48 hrs by sulforhodamine B assay relative to control; type: functional; details: IGROV-1, 48 h, read-out: Activity
SR = assay: Cytotoxicity against human SR cells after 48 hrs by SRB assay; type: functional; details: for GI50: read-out: GI50
RXF 393 [14] = assay: Cytotoxicity against human RXF393 cells after 48 hrs by SRB assay; type: functional; details: RXF 393, 48 h; for GI50: read-out: GI50; for CC50: read-out: LC50 (the source's name); for TGI: read-out: TGI
SF-539 [15] = assay: Cytotoxicity against human SF539 cells after 48 hrs by SRB assay; type: functional; details: SF-539, 48 h; for GI50: read-out: GI50; for CC50: read-out: LC50 (the source's name); for TGI: read-out: TGI
SF-539 [16] = assay: Growth inhibition of human SF539 cells assessed as cell growth at 10^-8 M incubated for 48 hrs by sulforhodamine B assay relative to control; type: functional; details: SF-539, 48 h, read-out: Activity
SK-MEL-28 [17] = assay: Growth inhibition of human SK-MEL-28 cells assessed as cell growth at 10^-5 M incubated for 48 hrs by sulforhodamine B assay relative to control; type: functional; details: SK-MEL-28, 48 h, read-out: Activity
M14 = assay: Growth inhibition of human M14 cells assessed as cell growth at 10^-5 M incubated for 48 hrs by sulforhodamine B assay relative to control; type: functional; details: M14, 48 h, read-out: Activity
PC-3 = assay: Growth inhibition of human PC3 cells assessed as cell growth at 10^-4 M incubated for 48 hrs by sulforhodamine B assay relative to control; type: functional; details: PC-3, 48 h, read-out: Activity
[18] = read-out: LC50 (the source's name)
[19] = read-out: pLC50 (the source's name) (converted)

## C#C[C@@]1(O)[C@@H](CO)O[C@@H](n2cc(I)c3c(N)ncnc32)[C@@H]1O
HCC 2998 [1]
  GI50: 221 to 267 nM
  TGI: 2600 to 3470 nM
HCC 2998 [1]; [18]
  CC50: > 100000 nM
Malme-3M
  growth at 0.1 µM: 78 to 99%
K562 [2]
  growth at 100 µM: 7 to 8%
HOP-62 [3]
  growth at 0.1 µM: 72 to 75%
HL-60(TB) [4]
  growth at 1 µM: -38%
HL-60(TB) [5]
  growth at 0.01 µM: 83%
RPMI-8226
  growth at 1 µM: 23 to 27%
MDA-MB-231 [6]
  growth at 1 µM: 17 to 27%
786-0
  GI50: 236 to 334 nM
786-0; read-out: TGI
  TGI: 3240 nM
786-0; read-out: pLC50 (converted)
  LC50 (lethal concentration, 50% cell kill): > 100000 nM
786-0; read-out: pTGI (converted)
  TGI: 3240 nM
RXF 393 [7]
  growth at 0.01 µM: 94 to 102%
K562 [8]
  growth at 0.01 µM: 95 to 102%
SN12C
  growth at 1 µM: 16 to 25%
OVCAR-8
  growth at 1 µM: 3 to 5%
OVCAR-5
  growth at 1 µM: 43 to 64%
COLO 205
  growth at 0.1 µM: 35 to 63%
HOP-62 [9]
  growth at 0.01 µM: 83 to 89%
MDA-MB-231 [10]
  GI50: 168 to 204 nM
  CC50: > 100000 nM
MDA-MB-231 [10]; read-out: TGI
  TGI: > 100000 nM
MDA-MB-231 [10]; read-out: pTGI (converted)
  TGI: > 100000 nM
SK-MEL-28 [11]
  GI50: 1560 to 2460 nM
  TGI: 9270 to 14000 nM
SK-MEL-28 [11]; [19]
  CC50: > 100000 nM
SNB-75
  GI50: 373 to 559 nM
  CC50: 5530 to 5920 nM
  TGI: 1810 to 2180 nM
CCRF-CEM
  IC50: 120 nM
A549
  growth at 0.01 µM: 90 to 92%
HCC 2998 [12]
  growth at 0.1 µM: 70 to 75%
SF-539 [13]
  growth at 0.1 µM: 75 to 82%
IGROV-1
  growth at 0.01 µM: 39 to 60%
SR
  GI50: 182 to 378 nM
SR; [18]
  CC50: > 100000 nM
SR; read-out: TGI
  TGI: 8150 to 100000 nM
RXF 393 [14]
  GI50: 418 to 463 nM
  CC50: 7840 to 100000 nM
  TGI: 2010 to 2540 nM
SF-539 [15]
  GI50: 304 to 471 nM
  CC50: 28600 to 31300 nM
  TGI: 2180 to 2980 nM
SF-539 [16]
  growth at 0.01 µM: 89 to 102%

## C#C[C@@]1(O)[C@@H](CO)O[C@@H](n2cc(Br)c3c(N)ncnc32)[C@@H]1O
HCC 2998 [1]
  GI50: 169 to 240 nM
  TGI: 525 to 1250 nM
HCC 2998 [1]; [19]
  CC50: > 100000 nM
Malme-3M
  growth at 0.1 µM: 77 to 79%
SK-MEL-28 [17]
  growth at 10 µM: 38 to 40%
K562 [2]
  growth at 100 µM: 7%
HOP-62 [3]
  growth at 0.1 µM: 68 to 86%
M14
  growth at 10 µM: 6 to 11%
HL-60(TB) [5]
  growth at 0.01 µM: 81 to 82%
MDA-MB-231 [6]
  growth at 1 µM: 2 to 8%
786-0
  GI50: 164 to 351 nM
786-0; read-out: TGI
  TGI: 593 to 1630 nM
RXF 393 [7]
  growth at 0.01 µM: 99%
K562 [8]
  growth at 0.01 µM: 87 to 99%
PC-3
  growth at 100 µM: -5%
SN12C
  growth at 1 µM: 7 to 13%
OVCAR-8
  growth at 1 µM: 1 to 4%
OVCAR-5
  growth at 1 µM: 33 to 56%
COLO 205
  growth at 0.1 µM: 24 to 69%
HOP-62 [9]
  growth at 0.01 µM: 92 to 100%
MDA-MB-231 [10]
  GI50: 56 to 215 nM
  CC50: > 100000 nM
MDA-MB-231 [10]; read-out: TGI
  TGI: > 100000 nM
MDA-MB-231 [10]; read-out: pTGI (converted)
  TGI: > 100000 nM
SK-MEL-28 [11]
  GI50: 3050 to 4370 nM
  TGI: 30200 to 48100 nM
SK-MEL-28 [11]; [18]
  CC50: > 100000 nM
SNB-75
  GI50: 221 to 249 nM
  CC50: 1640 to 3670 nM
  TGI: 519 to 1070 nM
CCRF-CEM
  IC50: 30 nM
A549
  growth at 0.01 µM: 94 to 99%
HCC 2998 [12]
  growth at 0.1 µM: 73 to 80%
SF-539 [13]
  growth at 0.1 µM: 79 to 91%
IGROV-1
  growth at 0.01 µM: 81 to 88%
SR
  GI50: 43.8 to 84.5 nM
SR; read-out: TGI
  TGI: > 100000 nM
SR; [19]
  CC50: > 100000 nM
SR; read-out: pTGI
  TGI: > 100000 nM
RXF 393 [14]
  GI50: 205 to 479 nM
  CC50: > 100000 nM
  TGI: 653 to 2290 nM
SF-539 [15]
  GI50: 238 to 372 nM
  CC50: 22000 to 30900 nM
  TGI: 1140 to 2040 nM
SF-539 [16]
  growth at 0.01 µM: 91 to 93%
